These results are taken from ChEMBL document CHEMBL4513216, “Probing the Open Global Health Chemical Diversity Library for Multistage-Active Starting Points for Next-Generation Antimalarials” (ACS Infect Dis, 2020).

A short description of the data set: Toxicity liver stage against HepG2, at 10uM. Format: cell-based. More on the design: test concentration 10 uM, cell line HepG2-A16-CD81EGFP. The conditions noted are these: human, HepG2-A16-CD81EGFP cells; read-out: INHIBITION
The method in brief: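 Uninfected HepG2-A16-CD81EGFP cells, 3 × 10^3 per well, 1536-well, plated on prespotted compound at 10 μM final, parasite-free screening media added to match infected plates; puromycin 10 μM positive, DMSO 0.5% negative; run in parallel with 48 h PbLuc assay at 37 °C, 5% CO2; viability by CellTiter-Glo luminescence, normalized to controls.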

In the case of `CN(C)Cc1cccc(-c2cccnc2C(=O)NCC2CC2)c1`, the cytotoxicity at 10 µM came out at 1.59%.

Take `CC[C@@H](Cn1ncc2ccccc2c1=O)NC(=O)c1cnccn1`: the cytotoxicity at 10 µM amounted to 6.4%. Regarding `CC(C)c1n[nH]c(C2CN(CC(=O)N(C)Cc3ccco3)CCO2)n1` (stereo unspecified), the cytotoxicity at 10 µM is -5.92%. `COCC1CCCN(C(=O)c2ccc(N(C)Cc3cnn(C)c3)nc2)C1` (stereo unspecified): the cytotoxicity at 10 µM was -3.97%.

On to `CC(C)(C)c1nnc2n1C(C(=O)N1CCCC1)CC2` (stereo unspecified), for which the cytotoxicity at 10 µM is 1.61%. As for `Cn1cc(CN2CCc3c(CNC(=O)C4CC4)cncc3C2)cn1`, the cytotoxicity at 10 µM is -5.43%. As for `O=C1CC(c2ccc(C(=O)O)cc2)c2ncn(-c3ccccc3)c2N1` (stereo unspecified), the cytotoxicity at 10 µM is -1.04%. As for `Cc1ccc(C(=O)N2CC[C@H]3O[C@@H](c4noc(C)n4)C[C@H]3C2)o1`, the cytotoxicity at 10 µM turned out to be 1.92%. Consider `OCCN1CCCC(c2cccc(-c3ccccc3F)n2)C1` (stereo unspecified), for which the cytotoxicity at 10 µM is 5.68%. Turning to `CN(C)c1cccc(C(=O)N2C[C@@H]3CC[C@H]2CN(C(=O)C2CCC2)C3)c1`, the cytotoxicity at 10 µM is -0.69%. Take `CCN1C[C@@H]2[C@@H](OC)CCN(S(=O)(=O)c3ccccc3F)[C@@H]2C1`: the cytotoxicity at 10 µM is -0.902%. `O=C(NCCC(=O)N1CCCc2ccccc21)c1cc(F)cc(F)c1`: the cytotoxicity at 10 µM was -6.14%. With `Cc1nc2ncnn2c(C)c1CCC(=O)Nc1cccn(C)c1=O` the figure was -9.59%. With `Cn1cc(Cl)cc1C(=O)N1CCN(Cc2ccsc2)CC1` the figure was -2.86%; with `Cn1ncc2c(N3CCC(CC(=O)N4CCCC4)CC3)ncnc21`, 4.19%; with `COCCN1CCCC2(CCC(=O)N2Cc2cccnc2)C1` (stereo unspecified), 4.32%. With `CC(=O)N1CCCC1c1cccc(Cc2ccccc2F)n1` (stereo unspecified) the figure was -1.44%; with `CCc1nc(C)c([C@H]2CN(C)C[C@@H]2C(=O)Nc2ccc(OC)nc2)[nH]1`, -3.59%; with `Cc1nn(C)cc1CN1CCN(CC2(c3ccccc3)CC2)CC1`, 1.25%. `Cc1nc(CN2CCCCC2Cn2cncn2)nc2ccccc12` (stereo unspecified): the cytotoxicity at 10 µM is -3.46%. With `CCSc1ccccc1C(=O)NCCn1nc(-n2cncn2)ccc1=O` the figure was -5.65%; with `CN1CCCN(C(=O)NCc2ccccc2Cn2cncn2)CC1`, 3.58%.

As to `N[C@@H]1CC[C@H](C(=O)NCc2ccc3nonc3c2)C1`, the cytotoxicity at 10 µM is -5.35%. Next, `CC(C)CN1CCn2nc(CNc3ncnc4[nH]cnc34)cc2C1`: 6.88%; `CCC1CN(Cc2cccc(C(=O)N(C)C)c2)CCN1CCOC` (stereo unspecified): -2.99%; `CN(C)C(=O)CN1C[C@H]2CC[C@@H](C1)N(C(=O)CCn1cncn1)C2`: -9.96%. For the molecule `O=C(NCc1cccs1)[C@H]1CC[C@@H]2[C@@H](CCN2Cc2ccoc2)O1`, the cytotoxicity at 10 µM is -0.317%. With `NC(=O)CSCC(=O)NC1(c2cccc(Br)c2)CC1` the figure was -13.9%; with `Cc1cc(S(=O)(=O)N(C)CC(N)=O)ccc1Br`, 15%. Next, `CCc1ccc(NS(=O)(=O)c2cc3c(c(C(=O)O)c2)OCCO3)cc1`: -13.9%. `Cc1cnn(CC2CCCN2CC(=O)NC2CCN(C3CC3)CC2)c1` (stereo unspecified): the cytotoxicity at 10 µM was determined as 0.109%. With `Cc1ccc(CN2CCC3(CC2)C(=O)Nc2ccccc23)s1` the figure was 2.88%. With `Cc1cnn(CC2CN(Cc3nc4ccccc4c(=O)[nH]3)CCO2)c1` (stereo unspecified) the figure was -7.62%; with `CC(NC(=O)c1cccc[n+]1[O-])c1ccc2c(c1)CCC(=O)N2` (stereo unspecified), 45.2%; with `CCOCc1ccc(NC(=O)N2CCOC3(CCC3)C2)cc1`, 4.29%.

With `NC(=O)NC(=O)CCn1ccc(-c2ccccc2)n1`, the cytotoxicity at 10 µM is 5.2%. Next, `O=C1CC(c2cccc(O)c2)c2sc(C(=O)O)c(-c3ccccc3)c2N1` (stereo unspecified): 6.33%. Next, `N#Cc1c(N2CCCCC2)nsc1-c1cccnc1`: 18.8%.

As for `CS(=O)(=O)NCCC(=O)N1Cc2cnc(-c3ccccc3)nc2C1`, the cytotoxicity at 10 µM is -4.65%. For the molecule `CC1(C)[C@H](Cc2cc(CN3CCOCC3)on2)C[C@@H]1NC(=O)C1CCC1`, the cytotoxicity at 10 µM was -6.67%.

In the case of `CCC(O)CN1CCN(C(=O)Cc2cc(C)ccc2OC)CC1` (stereo unspecified), the cytotoxicity at 10 µM is -30.9%. Next, `CCOc1ccc(N(CCC#N)C(=O)c2ccc(OC)nc2)cc1`: 2.52%; `CN1CCCN(S(=O)(=O)c2cccc(C(=O)N3CCCCCC3)c2)CC1`: -5.9%. With `CC(C)(C)n1ncc2c(=O)n(CC(=O)NCCc3ccccc3)cnc21` the figure was -11.3%; with `CNC(=O)CC1COCCN1C(=O)C1(c2ccc(Cl)cc2)CCC1` (stereo unspecified), 5.33%. `Cc1nn(CCO)c(C)c1-c1cc(C(C)(C)C)nc(N)c1C#N`: the cytotoxicity at 10 µM was found to be 4.93%. In the case of `Cc1ncsc1C(=O)N1CCCC(c2nccn2Cc2cscn2)C1` (stereo unspecified), the cytotoxicity at 10 µM is -0.0612%.

As for `c1cc(-c2cn[nH]c2)ccc1CN1CCNCC1`, the cytotoxicity at 10 µM worked out at 0.866%. Next, `Cc1ccc(C)c(OCCNC(=O)C2CCOC2)c1` (stereo unspecified): -2.73%; `Cc1cc(NC(=O)CN2CCCC2c2noc(C3CC3)n2)no1` (stereo unspecified): -13%. As to `CN(Cc1ccc(Cl)s1)C(=O)c1cccc(OCC(N)=O)c1`, the cytotoxicity at 10 µM was -1.61%. Turning to `Cc1cc(NC(=O)Cn2cnc(-c3cccs3)cc2=O)no1`, the cytotoxicity at 10 µM is -0.243%. On to `O=C(NCc1cc(Br)cs1)Nc1cn[nH]c1`, for which the cytotoxicity at 10 µM turned out to be 5.85%. Next, `CC(C)Cc1cc(C(=O)NC(C)C)[nH]n1`: 5.67%; `Cc1nc(CCNC(=O)NCc2cccc(N(C)C)n2)cs1`: 12%. With `CC(=O)N1CCCN(C(C(=O)O)c2ccc(C)cc2C)CC1` (stereo unspecified) the figure was -3.98%; with `CCc1nccn1C1CCCN(C(=O)c2ccc3c(c2)OCCO3)C1` (stereo unspecified), -11.8%; with `COc1ccccc1C(C)NC(=O)N1CCC(n2cncn2)CC1` (stereo unspecified), 2.85%. For `c1cnc(-c2nc(CN3CCCC3Cn3cncn3)cs2)nc1` (stereo unspecified), the cytotoxicity at 10 µM is -9.77%. `Cc1ncc(CN2CCOCC2)c2cc(C(=O)c3ccc(Br)cc3)oc12`: the cytotoxicity at 10 µM was 3.54%. `CC(=O)NCCNC(=O)Nc1cccc(Cl)c1SC(F)F`: the cytotoxicity at 10 µM is -13.1%. Next, `c1coc(-c2nc3c(c(NCc4n[nH]c5c4CCC5)n2)CCNCC3)c1`: -3.36%; `CS(=O)(=O)NCCCN1CCCC1c1cccc(Br)c1` (stereo unspecified): -2.51%; `Cc1noc(CN(C)CC2CCN(CCO)CC2)n1`: 5.82%.

Consider `CC(C)(O)CCc1cccc(C(=O)N2CCC[C@H]2C(N)=O)c1`, for which the cytotoxicity at 10 µM amounted to 10.4%. With `CS(=O)(=O)N1CCc2[nH]cnc2C12CCN(C(=O)c1ccccc1)CC2`, the cytotoxicity at 10 µM was -2.66%. With `CCc1nccn1-c1cncc(C2CCCN2Cc2ccccc2)n1` (stereo unspecified) the figure was -1.17%.

For `O=C(N[C@H]1CN[C@H]2CCCO[C@H]21)c1cscn1`, the cytotoxicity at 10 µM was -13.7%. With `CC(C)CN1CCc2[nH]cnc2C12CCN(C(=O)c1cncn1C)CC2` the figure was -8.1%; with `Cc1cc(C)cc(OCCN(C)Cc2cscn2)c1`, 6.56%; with `Cc1n[nH]c(C)c1CCC(=O)N1CCC(O)(CN2CCOCC2)C1` (stereo unspecified), 3.38%.

Consider `Cc1ccc(NC(=O)[C@H]2C[C@H](C(=O)O)CN(CC(C)C)C2)cn1`, for which the cytotoxicity at 10 µM worked out at 9.9%. With `CC(=O)NCC1CN(c2ccc3c(Cl)ccnc3c2F)CCO1` (stereo unspecified) the figure was 5.29%; with `COCc1cc(NCc2cc(F)ccc2F)n2nccc2n1`, -2.32%. As to `Fc1cccc(CN2CCC(c3noc(-c4cnccn4)n3)CC2)c1F`, the cytotoxicity at 10 µM is -1.37%. Consider `CCNS(=O)(=O)c1ccc(C)c(C(=O)N(CCC#N)Cc2ccco2)c1`, for which the cytotoxicity at 10 µM worked out at 5.44%. With `CN(Cc1ccsc1)C(=O)Nc1ccc(S(C)(=O)=O)nc1` the figure was 3.28%. Next, `Cc1csc(CCCNC(C)CC(=O)Nc2cccc(C)c2C)n1` (stereo unspecified): 5.76%.

`Cc1ccc(CN2CCC(F)(F)C3(CCN(c4cnccn4)C3)C2)o1` (stereo unspecified): the cytotoxicity at 10 µM is -3.71%. Turning to `CC(NS(=O)(=O)CCCC#N)c1cccc(-n2cccn2)c1` (stereo unspecified), the cytotoxicity at 10 µM came out at 1.42%. As to `COc1cccc(NC(=O)N(CCO)Cc2ccsc2)c1`, the cytotoxicity at 10 µM was -9.87%. Next, `CC(C)(C)C(O)CN1CCN(CC(=O)NC2CCOCC2)CC1` (stereo unspecified): -8.06%; `CCN(CC1CCOC1)C(=O)NCc1nnc2n1CCCCC2` (stereo unspecified): -0.43%.

For the molecule `CC(C)c1noc(CCC(=O)NC(C)c2ccccn2)n1` (stereo unspecified), the cytotoxicity at 10 µM was -5.86%. Turning to `Cc1ccc(CN2CC3(CCN(C(=O)c4cccnc4)C3)C2)o1`, the cytotoxicity at 10 µM was -79.6%. Turning to `O=C(Cc1ccc(F)cc1)N1CCCC(c2n[nH]c3nccnc23)C1` (stereo unspecified), the cytotoxicity at 10 µM was 4.59%. Next, `Cc1cnn(CC2CN(CC(=O)Nc3cc(C)on3)CCO2)c1` (stereo unspecified): -7.3%; `COCCN(CCOC)C(=O)c1ccn(-c2ccc3ccccn23)n1`: 7.22%; `CCC(NC(=O)C1CCN(S(C)(=O)=O)CC1)c1ccc(C)cc1` (stereo unspecified): -5.85%. Turning to `O=C(Cc1cccnc1)N1CCC2(CC1)CCN(C1CCOCC1)CC2`, the cytotoxicity at 10 µM was -8.25%.

In the case of `CCCC1c2cccn2CCN1C(=O)c1cc(CC)no1` (stereo unspecified), the cytotoxicity at 10 µM was -14.9%. Next, `Cc1nc(-c2ccccc2)sc1CSCCS(C)(=O)=O`: 3.85%; `Cc1ccc(OCC2CCCN(C(=O)c3csc(CN(C)C)n3)C2)cc1` (stereo unspecified): -3.16%. Next, `CCc1nc(C2CCCN(C(=O)c3ccc(F)cc3)C2)no1` (stereo unspecified): -40.5%. For the molecule `Cc1cnn(CC2CCCN2CC(=O)Nc2nncs2)c1` (stereo unspecified), the cytotoxicity at 10 µM is -2.03%. Next, `COCCN1CCC2(COCc3cnc(-c4ccccc4)nc32)C1` (stereo unspecified): -111%.
